# 697 NFkB inh = inhibitors of PMA/ionomycin-induced NF-kB reporter, 697 cells, primary screen, B-cell NF-kB inhibitor project, cell-based, luminescence, uHTS. 697 B-cell NF-kB luciferase reporter, 16 h. inhibition, % at 4 µM. 0.33% of 330,000 active. AID 435022, 2010; in the data active = inhibition above about 35%
# HSF1 activator = HSF-1 activators, primary screen, NIH3T3-HGL cells, MG132 stress, luminescence, single point; AID 504408, 2011; NIH3T3-HGL HSF-1 luciferase reporter, 8 h; 100% = twice DMSO control signal; 1.7% of 300,000 active; activation, % at 9 µM;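 active = mean replicate activation of at least 50% with a set share of replicates each reaching 50%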
# HSF1 inhib = HSF1 inhibitors in luciferase reporter cells, primary screen, cell-based, NIH3T3, luminescence | NIH3T3-HGL HSE-luciferase, MG132-induced, luminescence 8 h; hits give low values | activity change, negative = inhibition, % at 7.5 µM (by protocol) | 0.77% of 300,000 active | AID 2098, 2009;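 active = more than half of replicate wells show activity change below -50%, luminescence cut by over half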;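 note: luciferase reports HSF-1 transcriptional activity via heat shock element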
# T cruzi repl = inhibitors of intracellular T. cruzi growth, primary screen, luminescence, NIH3T3 host cells; T. cruzi beta-gal in NIH3T3, 90 h; inhibition, % (concentration not given with the values); 1.4% of 300,000 active;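 active = mean inhibition across valid replicates above about 55%, limit read from the data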;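 note: signal also drops with host cell toxicity which is not excluded here; higher percent means less beta-gal luminescence so fewer parasites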
#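 Assay system: NIH/3T3 host cells with β-galactosidase reporter T. cruzi; input: 5,000 host fibroblasts per well; compound: single 50 nL compound addition per well in DMSO; timing: ≥90 h infection period, 3 h prior cell attachment; measured by: GalScreen β-gal luminescence, detergent lysis, 60 min; evaluation: percent inhibition of parasite-derived β-gal signal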
# GPR7 antagonist = GPR7 receptor antagonists, primary screen, cell-based, fluorescence, single concentration; GPR7-expressing cells, fluorescence antagonist assay; inhibition, % at 4.4 µM; 1.1% of 290,000 active; AID 1861, 2009; in the data active = inhibition above about 16%, passing the limit was not always enough;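 note: cells stimulated with the agonist NPW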
# Target sequence (P48145 whole entry, looked up): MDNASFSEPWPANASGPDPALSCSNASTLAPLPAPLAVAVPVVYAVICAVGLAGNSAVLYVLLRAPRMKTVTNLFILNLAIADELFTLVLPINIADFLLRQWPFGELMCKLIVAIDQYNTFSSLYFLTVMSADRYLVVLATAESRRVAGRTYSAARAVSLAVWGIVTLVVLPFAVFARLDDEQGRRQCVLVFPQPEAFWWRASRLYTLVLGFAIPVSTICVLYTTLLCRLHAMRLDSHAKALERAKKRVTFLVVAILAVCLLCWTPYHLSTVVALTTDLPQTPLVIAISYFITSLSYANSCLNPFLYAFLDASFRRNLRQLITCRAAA
# Jurkat NFkB inh = inhibitors of induced NF-kB luciferase reporter, primary screen, TCR NF-kB activation inhibitor project, cell-based, luminescence, uHTS. 0.53% of 330,000 active. inhibition, % at 4 µM. Jurkat, PMA/ionomycin-induced NF-kB luciferase reporter; in the data active = inhibition above about 50%
# A number is an active result; i = inactive; ? = inconclusive; nt = no result shown. Most compounds without a hit are left out; they make up all but 4.8% or so of the library.
SMILES,697 NFkB inh,HSF1 activator,HSF1 inhib,T cruzi repl,GPR7 antagonist,Jurkat NFkB inh
COc1ccc(CCN(C)C(=O)c2c(C)nn(-c3ccccc3)c2C)cc1OC,i,i,i,i,i,i
CCC(C(=O)N1CCN(S(=O)(=O)c2ccc(F)cc2)CC1)c1ccccc1 (stereo not given),i,nt,nt,nt,nt,i
C=CCC1(C(=O)NCCO)CCN(C(=O)OC(C)(C)C)CC1,i,i,-84,i,i,i
CC1CCCCN1C(=O)c1cc(-c2ccc(Cl)c(Cl)c2)on1 (stereo not given),i,57,i,i,i,i
CCCCNc1ncnc2c1cnn2-c1ccccc1,i,i,i,i,i,i
COc1cc(/C=C/C(=O)OCC(=O)NCc2ccccc2OC)ccc1O,i,i,i,i,nt,i
COc1cccc(N/C(SCc2cccc([N+](=O)[O-])c2)=C(/C#N)C(=O)NCc2cccs2)c1,nt,75,i,i,i,nt
CCCCC(CCC(=O)O)(C(=O)OCC)c1csc(Nc2ccc(C)cc2)n1 (stereo not given),i,i,i,i,i,i
O=C(CSc1nnc(COc2ccc(Cl)cc2)o1)N1c2ccccc2CCc2ccccc21,i,i,i,66.2,i,i
CC1CCc2sc(C(=O)NNS(=O)(=O)c3ccc(F)c(F)c3F)cc2C1 (stereo not given),i,i,i,i,nt,i
O=C(C1CCC1)N1CCc2cc(S(=O)(=O)N3CCCCC3)ccc21,i,i,i,i,i,i
CCCc1cc(NCc2ccccn2)n2nc(C)c(-c3ccccc3)c2n1,i,i,i,54.6,i,i
O=C(NC1CC2CCCC(C1)N2C(=S)Nc1ccccc1)C1CC1 (stereo not given),i,i,i,i,i,i
CC(=O)Nc1ccc(NC(=O)COc2ccc(Br)cc2C)cc1,i,i,i,i,i,i
c1ccc(-c2nc(N3CCN(c4ccccc4)CC3)nc(-n3ccnc3)n2)cc1,i,i,i,60,i,i
Cn1nnc2c[n+](CC(=O)c3ccc4ccccc4c3)cc(Br)c21,i,93,i,i,i,i
CCOc1ccccc1CNCCN1CCOCC1,i,58.4,i,i,i,i
O=C(NC(=S)Nc1ccc(N2CCOCC2)c(Cl)c1)c1cncc(Br)c1,i,i,i,i,i,i
O=C(Cc1ccc(Cl)cc1)Nc1ccc(N2CCN(C(=O)c3ccco3)CC2)cc1,i,80,i,i,i,i
Cc1ccc(S(=O)(=O)CCC(=O)N2CCN(c3ccc([N+](=O)[O-])cc3)CC2)cc1,i,i,i,i,i,i
Cc1ccc(/C=N/NC(=O)c2nnn(-c3nonc3N)c2CN(C)C2CCCCC2)cc1,i,i,-92,i,i,i
Cc1cc(C(=O)CSc2ccc3c(c2)OCCO3)c(C)n1C1CC1,i,?,i,i,i,i
C/C=C(\C)CN1CCC(n2nccc2NC(=O)CCOc2ccccc2)CC1,i,i,i,i,i,i
COc1ccc(OCC(=O)N/N=C(/C)Cc2ccccc2)cc1,i,i,i,i,i,i
O=C(Nc1ccccc1C(=O)NCCc1ccccc1)c1cnccn1,i,i,i,i,i,i
SMILES,697 NFkB inh,HSF1 activator,HSF1 inhib,T cruzi repl,GPR7 antagonist,Jurkat NFkB inh
COc1ccc(OC)c(S(=O)(=O)N/N=C\c2c[nH]c3ccccc23)c1,i,i,i,i,i,i
Cc1cc(C)c2nc(N(CCCN(C)C)C(=O)c3ccc4c(c3)OCCO4)sc2c1,i,i,i,57,nt,i
CCOc1ccc(/C=N/NC(=O)c2ccc(Cn3cc([N+](=O)[O-])cn3)o2)cc1,i,i,-55.1,i,i,i
C/C(=N\Nc1ccc(F)cc1F)c1ccc(N2CCOCC2)cc1,i,i,i,i,i,i
COc1ccc(CCNC(=O)CN(c2ccc(OC)c(OC)c2)S(C)(=O)=O)cc1OC,i,i,-65.8,i,i,i
O=C(CN1CCN(c2ccc(Cl)cc2)CC1)Nc1cccc(F)c1,i,i,i,i,i,i
COCCn1c(C)cc(C(=O)CSc2nnc(C)s2)c1C,i,i,-56,i,i,i
Cc1cc(NC(=O)CON=C(N)CC(=O)Nc2ccccc2Cl)ccc1Br,i,nt,nt,nt,nt,i
CNC(=S)N/N=C/c1cn(CCOc2ccc(OC)cc2)c2ccccc12,i,i,i,i,i,i
CC(OC(=O)Cc1c[nH]c2ccccc12)C(=O)c1ccccc1 (stereo not given),i,nt,nt,nt,nt,i
COc1cc(-c2nnc(-c3cccs3)o2)cc(OC)c1OC,i,i,i,i,i,i
O=C(Oc1ccc(-c2cnc3ccccc3n2)cc1)c1cc([N+](=O)[O-])ccc1Cl,i,80,i,i,i,i
O=C(N/N=C/c1cn(-c2ccccc2)nc1-c1ccc2c(c1)OCCO2)c1ccncc1,i,107.3,i,i,i,i
CCOC(=O)c1cc(NC(=O)Nc2nccs2)c(C)nc1C,i,i,i,i,i,i
Cn1nc(N)c2c(-c3ccccc3)c(C#N)c(N)nc21,i,i,-69,i,i,i
CCOC(=O)COc1cccc2c(=O)n(CC(N)=O)ccc12,i,i,i,i,i,i
CCc1ccc(NC2=NCC(c3ccccc3)S2)cc1 (stereo not given),i,56.5,i,i,i,i
O=C(Nc1ccc(-c2nc3ncccc3o2)cc1)c1ccc([N+](=O)[O-])o1,i,150.8,i,i,i,i
O=C(NC1CC1)c1ccc(CN(c2ccccc2)S(=O)(=O)c2ccccc2)cc1,i,i,i,i,i,i
Cc1ccc(S(=O)(=O)c2nnn3c2nc(N2CCOCC2)c2ccccc23)cc1,i,i,i,i,i,i
C/C(=N\NC(=O)c1nnn(-c2nonc2N)c1-c1ccccc1)c1ccccc1O,i,i,i,61,i,i
CCc1ccc(S(=O)(=O)c2ccc(-n3nc(C)cc3N)cc2)cc1,i,i,i,i,i,i
Cc1ccccc1/C=C\c1nc2ccccc2c(=O)[nH]1,i,122,i,i,i,i
Cc1cc(C)nc(Nc2ccc(Cl)cc2C)n1,i,i,i,i,i,i
Cc1cc(/C=C2\NC(=O)NC2=O)c(C)n1-c1cccnc1,i,i,i,i,i,i
O=C1c2cccc([N+](=O)[O-])c2C(=O)N1c1cccnc1,i,i,i,i,i,i
COc1ccc(C(c2nnnn2Cc2ccccc2)N2CCN(c3nc4ccccc4s3)CC2)cc1 (stereo not given),i,i,i,64,i,i

# Screening data from PubChem.
